According to ChEMBL document CHEMBL1156807, “Catalysis and inhibition of Mycobacterium tuberculosis methionine aminopeptidase” (J Med Chem, 2010):

Legend:
[1] = Inhibition of Mycobacterium tuberculosis MetAP1c mediated cell growth of Escherichia coli lacking endogenous MetAP complemented with MtMetAP1c after 72 hrs by resazurin dye reduction method
[2] = Inhibition of Mycobacterium tuberculosis MetAP1c expressed in Escherichia coli lacking endogenous MetAP by cell based Met-AMC substrate hydrolysis assay
How it was run: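 E. coli carrying a chromosomal amber mutation in EcMetAP and complemented by plasmid-borne MtMetAP1c were grown to exponential phase and washed. Cells were stored in CaCl2/Tris/glycerol at −80 °C. The assay held 150 µM Met-AMC, 5 mM CaCl2 (for permeabilization) and 50 mM Tris pH 7.5, with inhibitor at 12 serial dilutions. Fluorescence (ex 360/em 460) was read every 2 min for 6-8 hr at room temperature. IC50 came from hydrolysis rates.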

[3] = Inhibition of Mycobacterium tuberculosis H37Rv MetAP1c in presence of 50 uM Mn(2+) by Met-AMC substrate hydrolysis assay
[4] = Inhibition of Mycobacterium tuberculosis H37Rv MetAP1c in presence of 50 uM Fe(2+) by Met-AMC substrate hydrolysis assay
How it was run: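 Recombinant MtMetAP1c (mapB gene) was expressed in E. coli BL21(DE3) and purified as the apoenzyme (0.5 µM). It was activated with FeCl2 50 µM plus 100 µM ascorbic acid, CoCl2 10 µM, MnCl2 20 µM or NiCl2 20 µM. Buffer was 50 mM MOPS pH 7.5 with 100 µM Met-AMC at room temperature, read by fluorescence at ex 360/em 460.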

[5] = Inhibition of Mycobacterium tuberculosis H37Rv MetAP1c in presence of 50 uM Co(2+) by Met-AMC substrate hydrolysis assay
[6] = Inhibition of Mycobacterium tuberculosis H37Rv MetAP1c in presence of 50 uM Ni(2+) by Met-AMC substrate hydrolysis assay

In the case of `O=C(O)c1ccc(-c2cc(Cl)ccc2Cl)o1`, the IC50 [1] is reported as > 1000 µM, the IC50 [2] is reported as 623 µM and the IC50 [3] is reported as 14 µM. The IC50 [4] was > 500 µM, the IC50 [5] was > 500 µM and the IC50 [6] was > 500 µM.
For `Cc1ccc(CSc2nnc(N)[nH]2)cc1`, the IC50 [1] was > 1000 µM, the IC50 [2] was 281 µM and the IC50 [3] was 26 µM. For the same compound, the IC50 [4] was > 500 µM, the IC50 [5] was 0.69 µM and the IC50 [6] was 2.5 µM.
In the case of `Cc1nc(-c2ccc(O)c(O)c2)cs1`, the IC50 [1] is reported as 208 µM, the IC50 [2] is reported as 20 µM and the IC50 [3] is reported as 37 µM. The IC50 [4] was 3.6 µM, the IC50 [5] was 76 µM and the IC50 [6] was 104 µM.
With `Fc1ccc(CSc2nnc[nH]2)cc1` the IC50 [3] was 143 µM, the IC50 [4] was > 500 µM and the IC50 [5] was 2 µM.
With `Nc1nnc(SCc2ccc(Cl)cc2Cl)[nH]1` the IC50 [3] was 2 µM and the IC50 [4] was 40 µM.
For `Nc1nnc(SCc2ccc(F)cc2)[nH]1`, the IC50 [1] was > 1000 µM, the IC50 [2] was 121 µM and the IC50 [3] was 18 µM. For the same compound, the IC50 [4] was > 500 µM, the IC50 [5] was 0.74 µM and the IC50 [6] was 1.3 µM.
For `O=C(O)c1ccc(-c2ccccc2Cl)o1`, the IC50 [3] was 16 µM, the IC50 [4] was > 500 µM and the IC50 [5] was > 500 µM. For the same compound, the IC50 [6] was > 500 µM.
Work on `Cc1ccsc1-c1ccc(O)c(O)c1` yielded an IC50 [1] of 89.5 µM, an IC50 [2] of 35 µM and an IC50 [3] of 14 µM. For the same compound, the IC50 [4] was 1.4 µM, the IC50 [5] was 38 µM and the IC50 [6] was 60 µM.
